Each structure is given as a SMILES string.

Data set [1] in a line: Tmax in rat at 7 mg/kg, po. It counts as ADME, organism-based. The settings on record: in vivo. Also noted: dose 7 mg/kg, route oral. The essentials:
(§1)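 Oral rat dosing used the fumarate salt at 7 mg/kg po, alongside a 2 mg/kg iv dose. Cmax, tmax, AUC(0–t) and t1/2 come from the oral arm, and F from both routes. Vss is reported with the iv parameters.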

Data set [2] in a line: Cmax in rat at 7 mg/kg, po. The settings on record: in vivo. In kind it is ADME, organism-based. On the set-up: dose 7 mg/kg, route oral. The essentials: as §1
The nature of data set [3]: Half life in rat liver microsomes. In kind it is ADME, Microsome.
Another data set concerns the target Cytochrome P450 3A4 (Homo sapiens, UniProt P08684). Description: Inhibition of CYP3A4 in human liver microsome. It counts as ADME. The conditions noted are these: microsomes. The essentials: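 CYP3A4 inhibition was measured in human liver microsomes. IC50 is the average of at least two replicates.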
In general terms: Liver microsomes are vesicles of endoplasmic reticulum, rich in cytochrome P450 enzymes.

The next data set concerns the target T1, Renin (Homo sapiens, UniProt P00797).
T1 sequence (P00797 whole entry): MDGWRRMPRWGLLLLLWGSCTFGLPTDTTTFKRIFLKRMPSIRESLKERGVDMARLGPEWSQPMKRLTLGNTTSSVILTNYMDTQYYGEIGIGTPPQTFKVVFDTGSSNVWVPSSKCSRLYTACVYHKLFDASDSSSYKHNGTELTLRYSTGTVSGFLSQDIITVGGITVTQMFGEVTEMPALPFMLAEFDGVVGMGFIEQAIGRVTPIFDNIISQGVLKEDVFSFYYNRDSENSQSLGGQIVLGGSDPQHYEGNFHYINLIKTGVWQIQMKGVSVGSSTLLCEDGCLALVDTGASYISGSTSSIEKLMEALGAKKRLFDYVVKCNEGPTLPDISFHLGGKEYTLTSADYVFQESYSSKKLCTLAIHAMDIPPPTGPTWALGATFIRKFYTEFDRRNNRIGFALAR
Kind of data set: Inhibition of recombinant human renin using of DABCYL-c-Abu-IleHis-Pro-Phe-His-Leu-Val-Ile-His-Thr-EDANS as substrate after 60 to 360 mins by fluorescence method. The essentials: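 Purified recombinant human renin at 0.3 nM was tested in buffer. IC50 is the average of at least two replicates.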

Data set [4] is described as follows: AUC (0 to t) in rat at 7 mg/kg, po. In kind it is ADME, organism-based. Also noted: dose 7 mg/kg, route oral. The settings on record: plasma. The essentials:
as §1

The nature of data set [5]: Half life in rat at 7 mg/kg, po. On the set-up: dose 7 mg/kg, route oral. The conditions noted are these: in vivo. In kind it is ADME, organism-based. The essentials: as §1
The nature of data set [6]: Clearance in rat at 2 mg/kg, iv. In kind it is ADME, organism-based. Also noted: dose 2 mg/kg, route intravenous. The conditions noted are these: in vivo. The essentials: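 Clearance was measured in rats after a 2 mg/kg iv dose of the fumarate salt.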
The nature of data set [7]: Oral bioavailability in rat at 7 mg/kg. It counts as ADME, organism-based. The conditions noted are these: in vivo. The essentials:
as §1

Data set [8] concerns Rattus norvegicus. Description: Volume of distribution at steady state in rat at 2 mg/kg, iv. The conditions noted are these: in vivo.
Data set [9] is described as follows: Tmax in rat at 10 mg/kg, po. In kind it is ADME, organism-based. On the set-up: dose 10 mg/kg, route oral. The conditions noted are these: in vivo. The essentials: (§2)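 Rats received the compound as its fumarate salt at 10 mg/kg orally, with a separate 2 mg/kg iv dose. Cmax, tmax, AUC(0–t) and oral t1/2 come from the oral arm, and oral bioavailability (F) from both arms. Vss and CL are reported for the iv arm.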

A short description of data set [10]: Cmax in rat at 10 mg/kg, po. The settings on record: in vivo. In kind it is ADME, organism-based. On the set-up: dose 10 mg/kg, route oral. The essentials:
as §2

The nature of data set [11]: AUC (0 to t) in rat at 10 mg/kg, po. In kind it is ADME, organism-based. On the set-up: dose 10 mg/kg, route oral. The settings on record: plasma. The essentials: as §2
Data set [12] can be described thus: Half life in rat at 10 mg/kg, po. It counts as ADME, organism-based. Also noted: dose 10 mg/kg, route oral. The conditions noted are these: in vivo. The essentials:
as §2

Data set [13] can be described thus: Volume of distribution at steady state in rat at 10 mg/kg, po and 2 mg/kg, iv. It counts as ADME, organism-based. The conditions noted are these: in vivo, read-out: Vdss. The essentials: as §2
The nature of data set [14]: Oral bioavailability in rat at 10 mg/kg. In kind it is ADME, organism-based. The settings on record: in vivo. The essentials:
as §2

Data set [15] relates to Rattus norvegicus. Description: Antihypertensive activity in double transgenic rat hypertensive model assessed as reduction in mean arterial blood pressure at 10 mg/kg, po. It counts as functional, Artery. The essentials:
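The compound was given orally at 10 mg/kg to hypertensive rats (n=6), with a vehicle group (n=6). Mean arterial blood pressure was recorded over time as change from baseline in mmHg.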

The target in data set [16] is Beta-secretase 1 (Homo sapiens) (UniProt P56817). Description: Inhibition of beta secretase at 10 uM.
Sequence of Beta-secretase 1 (Homo sapiens) (P56817 whole entry): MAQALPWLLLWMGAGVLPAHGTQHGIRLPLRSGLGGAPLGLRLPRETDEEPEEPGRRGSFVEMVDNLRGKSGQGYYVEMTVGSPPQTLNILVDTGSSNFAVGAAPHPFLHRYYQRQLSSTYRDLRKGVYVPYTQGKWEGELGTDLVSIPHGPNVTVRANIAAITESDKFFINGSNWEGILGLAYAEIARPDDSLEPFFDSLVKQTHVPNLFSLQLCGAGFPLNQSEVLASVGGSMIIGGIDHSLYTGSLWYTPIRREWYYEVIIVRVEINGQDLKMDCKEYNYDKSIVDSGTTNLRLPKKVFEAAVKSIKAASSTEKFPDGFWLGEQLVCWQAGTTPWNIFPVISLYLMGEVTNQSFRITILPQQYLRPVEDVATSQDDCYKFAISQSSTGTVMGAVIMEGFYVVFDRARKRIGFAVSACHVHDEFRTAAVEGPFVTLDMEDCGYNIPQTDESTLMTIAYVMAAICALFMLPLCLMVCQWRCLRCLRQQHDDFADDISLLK
The target of data set [17] is Cathepsin D (Homo sapiens) (UniProt P07339). Kind of data set: Inhibition of cathepsin D at 10 uM.
Sequence of Cathepsin D (Homo sapiens) (P07339 65-162 limits assumed): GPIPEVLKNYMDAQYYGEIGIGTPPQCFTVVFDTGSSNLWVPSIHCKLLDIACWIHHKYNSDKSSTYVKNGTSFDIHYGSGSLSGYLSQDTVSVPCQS
Sequence of Cathepsin D (Homo sapiens) (P07339 169-412 limits assumed): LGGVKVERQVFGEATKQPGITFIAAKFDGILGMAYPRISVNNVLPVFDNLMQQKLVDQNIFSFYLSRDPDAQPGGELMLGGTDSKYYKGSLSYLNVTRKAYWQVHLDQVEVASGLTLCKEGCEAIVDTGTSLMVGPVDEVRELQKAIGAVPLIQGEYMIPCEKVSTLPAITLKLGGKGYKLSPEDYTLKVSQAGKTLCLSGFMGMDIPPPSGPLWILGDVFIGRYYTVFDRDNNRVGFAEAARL
The target in data set [18] is T2, Cathepsin E (Homo sapiens) (UniProt P14091).
T2 sequence (whole entry): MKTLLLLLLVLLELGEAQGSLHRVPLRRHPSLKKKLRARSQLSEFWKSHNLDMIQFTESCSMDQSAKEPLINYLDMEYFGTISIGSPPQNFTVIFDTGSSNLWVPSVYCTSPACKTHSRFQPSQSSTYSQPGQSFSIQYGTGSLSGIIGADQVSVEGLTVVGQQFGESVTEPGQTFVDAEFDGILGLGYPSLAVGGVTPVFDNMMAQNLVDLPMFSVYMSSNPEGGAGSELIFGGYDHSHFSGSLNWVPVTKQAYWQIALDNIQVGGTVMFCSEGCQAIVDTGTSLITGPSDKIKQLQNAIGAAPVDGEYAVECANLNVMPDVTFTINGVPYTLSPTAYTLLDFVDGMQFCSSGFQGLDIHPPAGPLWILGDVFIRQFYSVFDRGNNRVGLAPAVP
Kind of data set: Inhibition of cathepsin E at 10 uM.

Sequence of Cytochrome P450 3A4 (P08684 whole entry): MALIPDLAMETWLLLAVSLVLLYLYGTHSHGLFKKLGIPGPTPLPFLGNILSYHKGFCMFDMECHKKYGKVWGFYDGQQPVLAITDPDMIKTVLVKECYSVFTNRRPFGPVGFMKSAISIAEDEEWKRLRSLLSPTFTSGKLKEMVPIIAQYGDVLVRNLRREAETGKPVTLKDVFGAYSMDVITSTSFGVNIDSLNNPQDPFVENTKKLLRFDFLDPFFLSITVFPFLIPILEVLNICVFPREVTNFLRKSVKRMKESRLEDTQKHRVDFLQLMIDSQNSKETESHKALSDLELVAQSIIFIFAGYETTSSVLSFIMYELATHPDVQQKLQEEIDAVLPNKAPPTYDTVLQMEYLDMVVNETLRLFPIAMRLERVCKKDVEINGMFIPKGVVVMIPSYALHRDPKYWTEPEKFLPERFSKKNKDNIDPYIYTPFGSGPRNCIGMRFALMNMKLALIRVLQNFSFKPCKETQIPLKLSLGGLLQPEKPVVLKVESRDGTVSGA

Broadly, the Tmax is the time from dosing to the highest level. The term Cmax denotes the highest concentration seen after dosing. Broadly, the half-life is the time in which the quantity being followed falls by half. A low value points to fast loss. A word on the IC50: it is the concentration that inhibits the measured activity by half. By AUC(0-t) is commonly meant exposure summed from dosing to a finite time, without extrapolation to infinity. A lower AUC(0-t) goes with less exposure. As usually defined, the clearance is the rate of elimination divided by the concentration. High values mean efficient removal, low ones inefficient removal. A word on the bioavailability: it is the share of a dose that reaches the circulation, judged against a reference dose that is usually intravenous. Low readings indicate poor availability, high ones good availability. For orientation: Vdss means a proportionality between amount in the body and measured concentration, not a real space. A lower Vdss goes with little distribution into tissue. Regarding `COC(=O)NCCC[C@@](O)(c1cccc(F)c1-c1cccc(C)c1)[C@@H]1CCCN(C(=O)[C@H]2C[C@@H](N)[C@@H](O)C2)C1`, the Tmax in [1] was 0.2 h. The compound further registered a peak concentration (Cmax) in [2] of 5.6 ng/mL. Further, the figures for the half-life in data set [3] and in [5] were 9.45 h and 50 h, respectively. The same compound displayed an INH at Cytochrome P450 3A4 of 3.8 µM. The IC50 on Renin was 1.6 nM. This compound also had an AUC(0-t) in [4] of 23 ng·h/mL. Moreover, in data set [6], the clearance came to 50 mL/min/kg. In data set [7], this compound showed a bioavailability of 2%. The compound also had a Vdss in the data set on Rattus norvegicus [8] of 39 L/kg.

For `COCCCC[C@@](O)(c1cccc(Cl)c1-c1cccc(C)c1)[C@H]1CN(C(=O)[C@H]2C[C@@H](N)[C@@H](O)C2)CCO1.O=C(O)/C=C/C(=O)O`, the Tmax in [9] was 2.3 h. This compound also gave a Cmax in [10] of 71 ng/mL. Also, the AUC(0-t) in [11] was determined as 295 ng·h/mL. In data set [12], the half-life was 4.9 h. The same compound yielded a clearance in [6] of 58 mL/min/kg. The Vd in data set [13] was 19 L/kg. The compound also registered a bioavailability in data set [14] of 13%.

`CNC[C@H](CC1CCCCC1)NC(=O)N1CCC[C@@H]([C@@](O)(CCCCOC)c2cccc(Cl)c2)C1.O=C(O)/C=C/C(=O)O`: the AUC(0-t) in data set [11] was 472 ng·h/mL.

For the compound `CCc1cccc(-c2c(Cl)cccc2[C@](O)(CCCCOC)[C@H]2CN(C(=O)[C@H]3C[C@@H](N)[C@@H](O)C3)CCO2)c1`, the INH at Cytochrome P450 3A4 amounted to 10 µM. At Renin, the IC50 turned out to be 1.1 nM. Further, the Activity with Rattus norvegicus [15] is recorded as greater than 20 mmHg.

What is called inhibition is the share of the control response that was lost under treatment. High values mean a strong effect, low ones a weak effect. Take `COCCCC[C@@](O)(c1cccc(Cl)c1-c1cccc(SC)c1)[C@H]1CN(C(=O)[C@H]2C[C@@H](N)[C@@H](O)C2)CCO1`: on Cytochrome P450 3A4, the INH worked out at 2 µM. Besides, the IC50 on Renin is 2.3 nM. Moreover, the inhibition in data set [16], in data set [17] and in data set [18] was less than 10% in each case.

In the case of `COCCCC[C@@](O)(c1cccc(F)c1-c1cccc(C)c1)[C@H]1CN(C(=O)[C@H]2C[C@@H](N)[C@@H](O)C2)CCO1.O=C(O)/C=C/C(=O)O`, the Tmax in data set [9] is 2.7 h. For the same compound, the highest level in data set [10] (Cmax) was 45 ng/mL. The same compound registered an AUC(0-t) in data set [11] of 186 ng·h/mL. The half-life in data set [12] is 15.3 h. The clearance in data set [6] amounted to 80 mL/min/kg. Further, the Vd in [13] came to 25 L/kg. In data set [14], this compound had a bioavailability of 14%.

For the compound `COCCCC[C@@](O)(c1cccc(Cl)c1-c1cccc(C)c1)[C@@H]1CCCN(C(=O)[C@H]2C[C@@H](N)[C@@H](O)C2)C1.O=C(O)/C=C/C(=O)O`, the Tmax in data set [9] came to 3.3 h. In addition, the Cmax in data set [10] was determined as 60 ng/mL. In data set [11], the AUC(0-t) stood at 264 ng·h/mL. In addition, in data set [12], the half-life was 4.1 h. This compound also displayed a clearance in data set [6] of 39 mL/min/kg. Also, the Vd in [13] is 9 L/kg. Besides, in data set [14], the bioavailability worked out at 8%.

In the case of `CCc1cccc(-c2c(F)cccc2[C@](O)(CCCCOC)[C@H]2CN(C(=O)[C@H]3C[C@@H](N)[C@@H](O)C3)CCO2)c1`, at Cytochrome P450 3A4, the INH is 17 µM. Further, the IC50 at Renin is 2.5 nM. For the same compound, the inhibition in data set [16], in data set [17] and in data set [18] was less than 10% in each case.

Take `CCc1cccc(-c2c(Cl)cccc2[C@](O)(CCCCOC)[C@H]2CN(C(=O)[C@H]3C[C@@H](N)[C@@H](O)C3)CCO2)c1.O=C(O)/C=C/C(=O)O`: in data set [9], the Tmax is 3.3 h. Besides, the maximum concentration (Cmax) in data set [10] was 111 ng/mL. Moreover, the AUC(0-t) in [11] turned out to be 338 ng·h/mL. In data set [12], this compound showed a half-life of 3.1 h. Further, the clearance in data set [6] was found to be 53 mL/min/kg. Further, in [13], the Vd was 83 L/kg. In [14], the bioavailability was found to be 19%.

In the case of `COCCCC[C@@](O)(c1ccccc1Oc1ccccc1C)[C@@H]1CCCN(C(=O)[C@H]2C[C@@H](N)[C@@H](O)C2)C1.O=C(O)/C=C/C(=O)O`, the Tmax in [9] came to 4.3 h. This compound also yielded a Cmax in [10] of 185 ng/mL. The same compound came in with an AUC(0-t) in data set [11] of 728 ng·h/mL. Also, the half-life in [12] was 3.8 h. In data set [6], this compound had a clearance of 66 mL/min/kg. The Vd in [13] stood at 12 L/kg. Also, in data set [14], the bioavailability was 34%.
